tested on: Shigella sonnei; experiment: Antibacterial activity against Shigella sonnei assessed as growth inhibition after 18 hrs by broth dilution method; assay type: functional; conditions: not given
Summary of the method: (§1)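 Twofold serial dilutions in heart infusion broth. Inoculum was a 24-h heart infusion broth culture diluted 100-fold in physiological saline. Tubes incubated 30 °C for 18 h; the table footnote gives 32 °C for 24 h. MIC in µg/ml is the lowest level giving complete growth inhibition.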

SMILES	MIC [µg/mL]
CO[C@H]1O[C@H](CO)[C@@H](O)[C@H](O)[C@H]1NC(=O)N(C)N=O	> 1000
CCO[C@@H]1O[C@H](CO)[C@@H](O)[C@H](O)[C@H]1NC(=O)N(C)N=O	> 1000

tested on: not listed separately; experiment: Ratio of compound LD50 to streptozotocin LD50 for JCL-ICR mouse; assay type: ADME, organism-based; conditions: in vivo

SMILES	selectivity ratio
CO[C@H]1O[C@H](CO)[C@@H](O)[C@H](O)[C@H]1NC(=O)N(C)N=O	2
CCO[C@@H]1O[C@H](CO)[C@@H](O)[C@H](O)[C@H]1NC(=O)N(C)N=O	2

tested on: Enterococcus faecalis; experiment: Antibacterial activity against Streptococcus faecalis ATCC 10541 assessed as growth inhibition after 18 hrs by broth dilution method; assay type: functional; conditions: ATCC 10541, 18 h; summary of the method: as §1

SMILES	MIC [µg/mL]
CO[C@H]1O[C@H](CO)[C@@H](O)[C@H](O)[C@H]1NC(=O)N(C)N=O	> 1000
CCO[C@@H]1O[C@H](CO)[C@@H](O)[C@H](O)[C@H]1NC(=O)N(C)N=O	> 1000

tested on: Escherichia coli; experiment: Antibacterial activity against Escherichia coli NIHJ JC-2 assessed as growth inhibition after 18 hrs by broth dilution method; assay type: functional; conditions: NIHJ JC-2, 18 h; summary of the method: as §1

SMILES	MIC [µg/mL]
CO[C@H]1O[C@H](CO)[C@@H](O)[C@H](O)[C@H]1NC(=O)N(C)N=O	> 1000
CCO[C@@H]1O[C@H](CO)[C@@H](O)[C@H](O)[C@H]1NC(=O)N(C)N=O	> 1000

tested on: Micrococcus luteus; experiment: Antibacterial activity against Sarcina lutea ATCC 9341 assessed as growth inhibition after 18 hrs by broth dilution method; assay type: functional; conditions: ATCC 9341, 18 h; summary of the method: as §1

SMILES	MIC [µg/mL]
CO[C@H]1O[C@H](CO)[C@@H](O)[C@H](O)[C@H]1NC(=O)N(C)N=O	> 1000
CCO[C@@H]1O[C@H](CO)[C@@H](O)[C@H](O)[C@H]1NC(=O)N(C)N=O	> 1000

tested on: Ehrlich; experiment: Antitumor activity against mouse EAC allografted in ICR mouse assessed as tumor growth at 150 mg/kg, ip qd for 5 days measured on day 7 relative to control; assay type: functional; conditions: route intraperitoneal
Summary of the method: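 Ehrlich ascites carcinoma (1 × 10^7 cells) implanted into ICR mice, six per group. Drug in saline ip, qd days 1–5. Mice killed day 7. Total packed cell volume = ascites volume × % packed cell volume; T/C % = TPCV treated/control × 100. Activity graded from T/C.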

SMILES	T/C [%]
CO[C@H]1O[C@H](CO)[C@@H](O)[C@H](O)[C@H]1NC(=O)N(C)N=O	16

tested on: Bacillus subtilis; experiment: Antibacterial activity against Bacillus subtilis ATCC 6633 assessed as growth inhibition after 18 hrs by broth dilution method; assay type: functional; conditions: ATCC 6633, 18 h; summary of the method: as §1

SMILES	MIC [µg/mL]
CO[C@H]1O[C@H](CO)[C@@H](O)[C@H](O)[C@H]1NC(=O)N(C)N=O	> 1000
CCO[C@@H]1O[C@H](CO)[C@@H](O)[C@H](O)[C@H]1NC(=O)N(C)N=O	> 1000

tested on: Proteus vulgaris; experiment: Antibacterial activity against Proteus vulgaris AHU 1469 assessed as growth inhibition after 18 hrs by broth dilution method; assay type: functional; conditions: AHU 1469, 18 h; summary of the method: as §1

SMILES	MIC [µg/mL]
CO[C@H]1O[C@H](CO)[C@@H](O)[C@H](O)[C@H]1NC(=O)N(C)N=O	> 1000
CCO[C@@H]1O[C@H](CO)[C@@H](O)[C@H](O)[C@H]1NC(=O)N(C)N=O	> 1000

tested on: Mus musculus; experiment: Toxicity in BDF1 mouse allografted with mouse L1210 cells assessed as mortality at 50 mg/kg, ip qd for 5 days; assay type: organism-based; parameters: dose 50 mg/kg, route intraperitoneal; conditions: in vivo, 120 h
Summary of the method: (§2)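 L1210 (1 × 10^5 cells) implanted into BDF1 mice, six per group; compound in saline ip once daily days 1-5; effect read as % increase in life span, ILS = [(treated life span/control life span) − 1] × 100.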

SMILES	Activity
CO[C@H]1O[C@H](CO)[C@@H](O)[C@H](O)[C@H]1NC(=O)N(C)N=O	Non-toxic

tested on: Rattus norvegicus; experiment: Diabetogenic activity in Wistar rat assessed as increase in blood sugar level at 71.4 mg/kg, iv administered as single dose by glucose oxidase method; assay type: ADME, organism-based; parameters: dose 71.4 mg/kg, route intravenous; conditions: in vivo
Summary of the method: (§3)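 Male Wistar rats, about 200 g, five per group, fasted 16 h. Single iv dose into the femoral vein in physiological saline, equimolar across compounds. Caudal-vein blood sampled at set times over 24 h. Sugar measured by glucose oxidase.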

SMILES	Activity
CCO[C@@H]1O[C@H](CO)[C@@H](O)[C@H](O)[C@H]1NC(=O)N(C)N=O	Non-toxic

tested on: L1210; experiment: Antitumor activity against mouse L1210 cells allografted in BDF1 mouse assessed as increase in host lifespan at 50 mg/kg, ip qd for 5 days relative to control; assay type: functional; conditions: 120 h, route intraperitoneal; summary of the method: as §2

SMILES	ILS at 50 mg/kg [%]
CO[C@H]1O[C@H](CO)[C@@H](O)[C@H](O)[C@H]1NC(=O)N(C)N=O	35

tested on: Mus musculus; experiment: Toxicity in ICR mouse allografted with mouse S180A assessed as mortality at 25 mg/kg, ip qd for 5 days; assay type: organism-based; parameters: dose 25 mg/kg, route intraperitoneal; conditions: in vivo, 120 h
Summary of the method: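 Ascites Sarcoma 180 (1 × 10^7 cells) implanted into ICR mice, six per group; compound in saline ip once daily days 1-5; sacrifice on day 7; total packed cell volume (ascites volume × PCV) compared with controls as T/C %; mortality recorded.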

SMILES	Activity
CO[C@H]1O[C@H](CO)[C@@H](O)[C@H](O)[C@H]1NC(=O)N(C)N=O	Non-toxic
CCO[C@@H]1O[C@H](CO)[C@@H](O)[C@H](O)[C@H]1NC(=O)N(C)N=O	Non-toxic

tested on: Klebsiella pneumoniae; experiment: Antibacterial activity against Klebsiella pneumoniae ATCC 10031 assessed as growth inhibition after 18 hrs by broth dilution method; assay type: functional; conditions: ATCC 10031, 18 h; summary of the method: as §1

SMILES	MIC [µg/mL]
CO[C@H]1O[C@H](CO)[C@@H](O)[C@H](O)[C@H]1NC(=O)N(C)N=O	> 1000
CCO[C@@H]1O[C@H](CO)[C@@H](O)[C@H](O)[C@H]1NC(=O)N(C)N=O	> 1000

tested on: Mus musculus; experiment: Ratio of compound LD10 to streptozotocin LD10 for JCL-ICR mouse; assay type: ADME, organism-based; conditions: in vivo

SMILES	Ratio
CO[C@H]1O[C@H](CO)[C@@H](O)[C@H](O)[C@H]1NC(=O)N(C)N=O	2
CCO[C@@H]1O[C@H](CO)[C@@H](O)[C@H](O)[C@H]1NC(=O)N(C)N=O	2

tested on: Staphylococcus aureus; experiment: Antibacterial activity against Staphylococcus aureus FDA 209P JC-1 assessed as growth inhibition after 18 hrs by broth dilution method; assay type: functional; conditions: FDA 209P JC-1, 18 h; summary of the method: as §1

SMILES	MIC [µg/mL]
CO[C@H]1O[C@H](CO)[C@@H](O)[C@H](O)[C@H]1NC(=O)N(C)N=O	> 1000
CCO[C@@H]1O[C@H](CO)[C@@H](O)[C@H](O)[C@H]1NC(=O)N(C)N=O	> 1000

tested on: Pseudomonas fluorescens; experiment: Antibacterial activity against Pseudomonas fluorescens NIHJ B-254 assessed as growth inhibition after 18 hrs by broth dilution method; assay type: functional; conditions: NIHJ B-254, 18 h; summary of the method: as §1

SMILES	MIC [µg/mL]
CO[C@H]1O[C@H](CO)[C@@H](O)[C@H](O)[C@H]1NC(=O)N(C)N=O	> 1000
CCO[C@@H]1O[C@H](CO)[C@@H](O)[C@H](O)[C@H]1NC(=O)N(C)N=O	> 1000

tested on: not listed separately; experiment: Antitumor activity against mouse S180A allografted in ICR mouse assessed as tumor growth at 25 mg/kg, ip qd for 5 days measured on day 7 relative to control; assay type: functional; conditions: route intraperitoneal
Summary of the method: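 Ascites Sarcoma 180 (1 × 10^7 cells) implanted into ICR mice, six animals per group. Five daily ip injections in saline (days 1–5). Sacrificed day 7. T/C % computed from total packed cell volume (ascites volume × PCV) vs controls. Grades: 100-66 = -, 65-41 = +, 40-11 = ++, 10-0 = +++.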

SMILES	T/C [%]
CO[C@H]1O[C@H](CO)[C@@H](O)[C@H](O)[C@H]1NC(=O)N(C)N=O	37
CCO[C@@H]1O[C@H](CO)[C@@H](O)[C@H](O)[C@H]1NC(=O)N(C)N=O	37

tested on: Salmonella typhi; experiment: Antibacterial activity against Salmonella typhi IFM 3020 assessed as growth inhibition after 18 hrs by broth dilution method; assay type: functional, Salmonella enterica subsp. enterica serovar Typhi; conditions: Salmonella enterica, IFM 3020, 18 h
Summary of the method: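 Twofold serial dilutions in heart infusion broth; inoculum from 24 h heart infusion broth culture diluted 100-fold in physiological saline; tubes incubated 30 °C for 18 h; MIC (µg/ml) = lowest level giving complete growth inhibition.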

SMILES	MIC [µg/mL]
CO[C@H]1O[C@H](CO)[C@@H](O)[C@H](O)[C@H]1NC(=O)N(C)N=O	> 1000
CCO[C@@H]1O[C@H](CO)[C@@H](O)[C@H](O)[C@H]1NC(=O)N(C)N=O	> 1000

tested on: Rattus norvegicus; experiment: Diabetogenic activity in Wistar rat assessed as increase in blood sugar level at 68 mg/kg, iv administered as single dose by glucose oxidase method; assay type: ADME, organism-based; parameters: dose 68 mg/kg, route intravenous; conditions: in vivo; summary of the method: as §3

SMILES	Activity
CO[C@H]1O[C@H](CO)[C@@H](O)[C@H](O)[C@H]1NC(=O)N(C)N=O	Non-toxic

tested on: Mus musculus; experiment: Toxicity in ICR mouse allografted with mouse EAC assessed as mortality at 150 mg/kg, ip qd for 5 days; assay type: organism-based; parameters: dose 150 mg/kg, route intraperitoneal; conditions: in vivo, 120 h
Summary of the method: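 Ehrlich ascites carcinoma (1 × 10^7 cells) implanted into ICR mice, six per group; compound ip daily for 5 days; mice sacrificed day 7; tumour burden as total packed cell volume (ascites volume × PCV), T/C % vs controls; mortality recorded.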

SMILES	Activity
CO[C@H]1O[C@H](CO)[C@@H](O)[C@H](O)[C@H]1NC(=O)N(C)N=O	Non-toxic

tested on: Mus musculus; experiment: (§4) Acute toxicity in ip dosed JCL-ICR mouse assessed as animal death; assay type: organism-based; conditions: in vivo
Summary of the method: (§5)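 Groups of ten female JCL-ICR mice given single ip dose in physiological saline; deaths followed over 7 days; LD50 (and LD10) derived by Litchfield–Wilcoxon method.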

SMILES	LD10 [mg/kg]
CO[C@H]1O[C@H](CO)[C@@H](O)[C@H](O)[C@H]1NC(=O)N(C)N=O	1380
CCO[C@@H]1O[C@H](CO)[C@@H](O)[C@H](O)[C@H]1NC(=O)N(C)N=O	1550

tested on: not listed separately; experiment: as §4; assay type: organism-based; conditions: JCL-ICR, in vivo; summary of the method: as §5

SMILES	LD50 [mg/kg]
CO[C@H]1O[C@H](CO)[C@@H](O)[C@H](O)[C@H]1NC(=O)N(C)N=O	1930
CCO[C@@H]1O[C@H](CO)[C@@H](O)[C@H](O)[C@H]1NC(=O)N(C)N=O	2050

— ChEMBL document CHEMBL3272319, “Alkyl streptozotocin analogues with improved biological activities” (J Med Chem, 1976)
